Compound activity: PubChem BioAssay, several laboratories
Diaphorase act: diaphorase activation or chemical reduction counter-screen; activation factor at 20 µM; AID 1229; Diaphorase/resazurin coupled assay, resorufin fluorescence, 16 min; active compounds read high; 1 = vehicle wells, 0 = NADH-free wells; 190,000 tested, 0.005% active;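 active = diaphorase activity raised at least twofold by the compound at 20 µM; inactive = activation factor below 2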
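Material: purified diaphorase enzyme from Clostridium kluyveri; Also added: 0.114 mM NADH and 0.1 mM resazurin, final amounts; Doses: single compound dose of 20 µM, 1% DMSO final; Times: 16 min enzyme reaction, ambient temperature; Detection: resorufin fluorescence, excitation 544 nm, emission 590 nm; Measure: increased resorufin signal from activators or reducing compounds.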
Lmaj promast: reduces viability of Leishmania major promastigotes. 200,000 tested, 9% active. inhibition, % at 10 µM. resazurin fluorescence viability;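 note: promastigotes grown with compound for 44 hours at 28 °C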
WT yeast gro inh: growth inhibition of WT yeast, mitochondrial fusion screen; mitochondrial fusion phenotypic screen, WT strain; 190,000 tested, 2.1% active; inhibition, % at 10 µM; in the data active = inhibition above about 58%; tested in S. cerevisiae
Diaph inh CS: counter-screen for diaphorase-based assays: diaphorase inhibitors and chemical oxidizers | diaphorase resazurin-to-resorufin fluorescence, NADH, 16 min; bacterial (C. kluyveri) enzyme, not human | inhibition, % at 20 µM | 190,000 tested, 0.69% active | AID 1217;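 active = primary screen inhibition at 20 µM above a set limit, cut at about 50% in these data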;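 note: plate controls were DMSO with full reaction for no effect and wells lacking NADH for full effect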
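Assay system: diaphorase enzyme from Clostridium kluyveri; Input: enzyme working solution with 0.14 U/mL diaphorase; Timing: 16 min at room temperature; Technique: resorufin fluorescence, excitation 544 nm, emission 590 nm; Benchmarks: positive control minus NADH, DMSO neutral control.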
G6PDH counter: counter-screen for G6PDH assay hits: L. mesenteroides G6PDH inhibition. inhibition, % at 5 µM. 200,000 tested, 0.12% active. Purified L. mesenteroides G6PDH, diaphorase/resazurin coupled fluorescence, 45 min
The depositor's hits bear a star. A selection: hits, their analogues and other compounds. The true share with any hit is near 11%. Cut-off read from the data, not from the text of the source, unless noted: active = inhibition above about 50%; inactive = the rest.

Screening CC1=C/C(=N\NC(=S)Nc2cccnc2)CC(C)(C)C1 returned Diaphorase act 0.6, Lmaj promast 99.4*, WT yeast gro inh 39.6, Diaph inh CS 41.6 and G6PDH counter 1.4.
Screening OCc1cn(-c2ccccc2)nc1-c1ccc(-c2nn(-c3ccccc3)cc2CO)cc1 returned Diaphorase act 0.8, Lmaj promast 0.1, WT yeast gro inh -9.3, Diaph inh CS 20.1 and G6PDH counter 11.6.
`COc1cc(/C=C/c2ccc3cccc(OC)c3n2)c(O)c([N+](=O)[O-])c1` gave Diaphorase act 1, Lmaj promast 39.1, WT yeast gro inh 21.1, Diaph inh CS 3.8 and G6PDH counter -1.5.
COc1ccc(C(=O)/C=C/c2ccc(OC)c(Cn3nnc4ccccc43)c2)cc1 was read as Diaphorase act 0.8, Lmaj promast 85.2*, WT yeast gro inh 5.0, Diaph inh CS 19.1 and G6PDH counter -26.5.
Screening N#Cc1nc(-c2ccc(OCc3ccccc3)cc2)oc1NCCCn1ccnc1 returned Diaphorase act 1.3, Lmaj promast 52.3*, WT yeast gro inh -5.5, Diaph inh CS -31.8 and G6PDH counter 0.2.
Screening CCc1nc2sccc2c(=O)[nH]1 returned Diaphorase act 1, Lmaj promast -3.3, WT yeast gro inh 24.6, Diaph inh CS 2.9 and G6PDH counter 4.3.
Screening O=C(c1cc2cc(Br)cc(Br)c2oc1=O)N1CCCc2ccccc21 returned Diaphorase act 1.1, Lmaj promast -5.9, WT yeast gro inh -11.1, Diaph inh CS -14.3 and G6PDH counter 8.9.
Screening Cc1ccc(NC(=O)CS(=O)CC(=O)N(C(C)C(=O)NC2CCCCC2)C(C)(C)C)cc1 (centres undefined) returned Lmaj promast -4.4, WT yeast gro inh -3.3 and G6PDH counter 10.3.
For COc1ccc(NC(C)=O)cc1NC(=O)CN1CCN(CC(=O)Nc2ccc(Cl)cc2)CC1 the results were Diaphorase act 0.9, Lmaj promast 1.5, WT yeast gro inh -3.3, Diaph inh CS 7.0 and G6PDH counter 3.4.
For CCCC(=O)N=C1SC2CS(=O)(=O)CC2N1c1ccc(C(C)=O)cc1 (centres undefined) the results were Diaphorase act 0.8, Lmaj promast 6.3, Diaph inh CS 18.9 and G6PDH counter 4.1.
For Oc1ccc(CN2CCN(c3ccccc3)CC2)c2cccnc12 the results were Diaphorase act 0.3, Lmaj promast 100.3*, WT yeast gro inh -10.7, Diaph inh CS 65.7* and G6PDH counter 19.4.
Screening CCn1c(SCC(=O)Nc2ccc3c(c2)OCO3)nnc1-c1ccccc1O returned Diaphorase act 0.9, Lmaj promast -1.9, WT yeast gro inh 2.0, Diaph inh CS 7.9 and G6PDH counter 5.8.
For Cc1ccc(C)c(-c2[nH]ncc2CN2CCCC(CO)(Cc3ccccc3C)C2)c1 (centres undefined) the results were Diaphorase act 1, Lmaj promast 72.9*, WT yeast gro inh 9.0, Diaph inh CS 1.2 and G6PDH counter 6.2.
For CCOC(=O)N1CCN(C2=Nc3cccc4cccc2c34)CC1 the results were Diaphorase act 0.7, Lmaj promast 15.3, WT yeast gro inh 15.1, Diaph inh CS 33.7 and G6PDH counter 58.3*.
Screening OCCN1CCN(Cc2cccc(Oc3ccc(Cl)cc3)c2)CC1 returned Diaphorase act 0.9, Lmaj promast 98.6*, WT yeast gro inh 12.7, Diaph inh CS 10.7 and G6PDH counter 4.0.
Screening COCCCNC(=O)Cn1c(=O)n(CCCCCC(=O)Nc2ccccc2)c(=O)c2sccc21 returned Diaphorase act 1, Lmaj promast 50.2*, WT yeast gro inh -0.9, Diaph inh CS 0.6 and G6PDH counter -3.0.
Screening Cc1cccc(-n2ncc3c(N4CCCc5ccccc54)ncnc32)c1 returned Diaphorase act 0.8, Lmaj promast 3.9, WT yeast gro inh 71.0*, Diaph inh CS 20.3 and G6PDH counter 0.5.
CCCCCc1ccc(OCCCC[n+]2cccc(C)c2)c(CCCCC)c1 was read as Diaphorase act 1.6, Lmaj promast 100.7*, WT yeast gro inh 84.7, Diaph inh CS -60.4 and G6PDH counter 4.6.
`C/C(=N/OCO/N=C(\C)c1ccc(F)cc1F)c1ccc(F)cc1F` gave Diaphorase act 1.1, Lmaj promast -6.8, WT yeast gro inh 0.3, Diaph inh CS -6.5 and G6PDH counter -1.6.
Cc1ccc2c(Cn3cc(C(F)(F)F)cc(Cl)c3=O)cc(=O)oc2c1 was read as Diaphorase act 0.9, Lmaj promast 52.5*, WT yeast gro inh -3.4, Diaph inh CS 6.2 and G6PDH counter 2.3.
`O=c1[nH]c(/C(Cl)=C/c2cccc(F)c2)nc2cc(C(F)(F)F)ccc12` gave Diaphorase act 1.2, Lmaj promast 5.8, WT yeast gro inh -1.8, Diaph inh CS -16.3 and G6PDH counter 0.4.
For Cc1cc2oc(=O)cc(CN3CCc4ccccc43)c2cc1Cl the results were Diaphorase act 0.8, Lmaj promast 3.2, WT yeast gro inh 52.5, Diaph inh CS 21.1 and G6PDH counter -2.2.
